In brackets after ≈: the same amount, converted by molar mass.
What was measured:
Plasmodium falciparum = experiment: Antiparasitic activity against Plasmodium falciparum 3D7 after 48 hrs; format: functional, organism-based; conditions: 3D7, 48 h
Summary of the method: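 P. falciparum 3D7 cultures diluted with fresh medium and erythrocytes to 2% parasitemia, 2% hematocrit. Serial compound dilutions added and plates held 48 h at 37 °C. Viability read as parasite lactate dehydrogenase activity, relative to solvent controls with 0.5% DMSO.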

[1] = Hemolytic activity in human erythrocytes at 100 ug/mL after 48 hrs relative to 0.2% saponin; format: ADME, cell-based, Erythrocyte; conditions: read-out: Activity
Summary of the method: (§1)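 Uninfected normal erythrocytes at 2% hematocrit incubated 48 h with compound dilutions in duplicate plates. Cells pelleted at 200g for 3 min, and hemoglobin in the supernatant read by absorbance at 405 nm. Percent hemolysis calculated against 0.2% saponin.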

[2] = Effect on erythrocyte shape in human erythrocytes assessed as stomatocytes at 100 ug/mL after 48 hrs; format: ADME, cell-based
Summary of the method: (§2)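 Fresh erythrocytes at 2% hematocrit incubated 48 h in parasite culture medium alone or with compound. Suspensions then wet-mounted under coverslips and examined at once by phase-contrast microscopy with a 100× oil objective; Giemsa-stained thin smears were also examined. Percent stomatocytes, echinocytes and knizocytes scored using shape definitions of Lim et al.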

[3] = Effect on erythrocyte shape in human erythrocytes assessed as stomatocytes at 50 ug/mL after 48 hrs; format: ADME, cell-based; summary of the method: as §2
[4] = Effect on erythrocyte shape in human erythrocytes assessed as echinocytes at 100 ug/mL after 48 hrs; format: ADME, cell-based; summary of the method: as §2
[5] = Effect on erythrocyte shape in human erythrocytes assessed as echinocytes at 50 ug/mL after 48 hrs; format: ADME, cell-based; summary of the method: as §2
[6] = Hemolytic activity in human erythrocytes at 200 ug/mL after 48 hrs relative to 0.2% saponin; format: ADME, cell-based, Erythrocyte; conditions: read-out: Activity; summary of the method: as §1
[7] = Effect on erythrocyte shape in human erythrocytes assessed as […] and stomatocytes at 100 ug/mL after 48 hrs; format: ADME, cell-based; summary of the method: as §2

Row | SMILES | IC50 (Plasmodium falciparum) | Activity [2] | Activity [3] | Activity [4] | Activity [5] | Activity [7] | hemolysis at 48 h, 100 ug/mL [1] | hemolysis at 48 h, 200 ug/mL [6]
1 | CC1(C)CCC[C@@]2(C)[C@H]1CC[C@@]1(O)CC(CCO)CC[C@@H]12 (stereo partly specified) | 13.3 µg/mL (≈ 45.2 µM) | 3% | 1% | 2% | 3% | – | 0% | 5%
2 | CC1(C)CCC[C@@]2(C)[C@H]1CC[C@@]1(O)C/C(=C\CO)CC[C@@H]12 | 10.6 µg/mL (≈ 36.2 µM) | 64% | 5% | 0% | 1% | – | 2% | 102%
3 | C=C[C@@]1(O)CC[C@H]2[C@@](O)(CC[C@H]3C(C)(C)CCC[C@@]32C)C1 | 10.7 µg/mL (≈ 36.6 µM) | 1% | 1% | 2% | 3% | – | 0.6% | 0.2%
4 | CCOC(=O)/C=C1\CC[C@H]2[C@@](O)(CC[C@H]3C(C)(C)CCC[C@@]32C)C1 | 5.7 µg/mL (≈ 17 µM) | 8% | 2% | 0% | 2% | – | 3% | 17%
5 | CCO[C@@]12CC[C@H]3[C@@](CC[C@H]4C(C)(C)CCC[C@@]43C)(C1)OC(=O)C2 | 19.6 µg/mL (≈ 58.6 µM) | 0% | 1% | 9% | 2% | – | 0% | 0%
6 | CCOC(=O)/C=C1/CC[C@H]2[C@@](O)(CC[C@H]3C(C)(C)CCC[C@@]32C)C1 | 3.9 µg/mL (≈ 11.7 µM) | – | 11% | 0% | 0% | 17% | 9% | 34%

Continued, in another order:

Row | IC50 (Plasmodium falciparum) | Activity [2] | Activity [3] | Activity [4] | Activity [5] | Activity [7] | SMILES | hemolysis at 48 h, 100 ug/mL [1] | hemolysis at 48 h, 200 ug/mL [6]
7 | 7 µg/mL (≈ 22.8 µM) | – | – | – | – | – | C=C[C@@]1(C)CCC2[C@@](O)(CC[C@H]3C(C)(C)[C@@H](O)CC[C@]23C)C1 (stereo partly specified) | – | –
8 | 7 µg/mL (≈ 22 µM) | – | – | – | – | – | C=C[C@@]1(C)CCC2=C(C1)C(=O)C[C@H]1C(C)(CO)[C@@H](O)CC[C@]21C (stereo partly specified) | – | –
9 | 7 µg/mL (≈ 23 µM) | – | – | – | – | – | C=C[C@]1(C)C=C2CC[C@H]3C(C)(CO)[C@@H](O)CC[C@]3(C)[C@H]2CC1 (stereo partly specified) | – | –
10 | 7 µg/mL (≈ 24.3 µM) | – | – | – | – | – | C=C[C@@]1(C)CCC2=C(CC[C@H]3C(C)(C)[C@@H](O)CC[C@]23C)C1 | – | –

Source: ChEMBL document CHEMBL1141246, “Transformations of manool. tri- and tetracyclic norditerpenoids with in vitro activity against Plasmodium falciparum” (J Nat Prod, 2007)
